The source made the active and inactive calls. No cut-off for these calls is given here. Where a SMILES comes first, the peptide text is derived from it. The star is where a group is joined. X1 = CCCCC/C=C\C/C=C\C/C=C\C/C=C\CCCC(=O)O[C@@H](COC(=O)CCCCCCCCCCCCCCCCC)CO*

Series [1] has as its system Fibroblast. The series can be described thus: Immunomodulatory effect in human fibroblasts assessed as induction of MCP1 mRNA expression at 3 ng/ml after 24 hrs by SYBR Green PCR relative to beta-actin control. It counts as functional. The procedure, abridged:
(§1)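 Normal primary human fibroblasts were grown in DMEM with 10% FBS and 1× penicillin/streptomycin at 37 °C and 5% CO2. Cells were treated for 24 h with synthetic compound or with purified natural material diluted 1:100. Total RNA was extracted, and 2.0 µg was reverse-transcribed for transcript quantitation. Expression was normalised to β-actin.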

The subject of series [2] is Fibroblast. The series can be described thus: Induction of IL6 expression in human fibroblasts at 12.5 ng/ml after 24 hrs by SYBR Green PCR relative to untreated control. It is filed as functional, cell-based.
Series [3] concerns Fibroblast. The series can be described thus: Induction of IL33 expression in human fibroblasts at 12.5 ng/ml after 24 hrs by SYBR Green PCR relative to untreated control. It counts as functional, cell-based.
For series [4], the system named is Fibroblast. The series can be described thus: Immunomodulatory effect in human fibroblasts assessed as induction of MIP-1alpha mRNA expression at 3 ng/ml after 24 hrs by SYBR Green PCR relative to beta-actin control. It is filed as functional. Put shortly: as §1
The subject of series [5] is Fibroblast. In words: Induction of IL1-beta expression in human fibroblasts at 12.5 ng/ml after 24 hrs by SYBR Green PCR relative to untreated control. It counts as functional, cell-based.
Series [6] deals with Fibroblast. The series can be described thus: Induction of IL18 expression in human fibroblasts at 12.5 ng/ml after 24 hrs by SYBR Green PCR relative to untreated control. It counts as functional.
The test system of series [7] is Fibroblast. The series can be described thus: Immunomodulatory effect in human fibroblasts assessed as induction of MIP-1alpha mRNA expression at 1:100 dilution after 24 hrs by SYBR Green PCR relative to beta-actin control. It counts as functional. The procedure, abridged:
as §1

Series [8] deals with Fibroblast. In words: Immunomodulatory effect in human fibroblasts assessed as induction of IL6 mRNA expression at 5 ng/ml after 24 hrs by SYBR Green PCR relative to beta-actin control. It counts as functional. Put shortly:
as §1

Series [9] is described as follows: Toxicity in human fibroblasts assessed as decrease in IL8 mRNA expression after 24 hrs by SYBR Green PCR relative to untreated control. It is filed as cell-based. The note with it: fibroblast. The procedure, abridged:
as §1

The test system of series [10] is Fibroblast. The series can be described thus: Induction of IL8 expression in human fibroblasts at 12.5 ng/ml after 24 hrs by SYBR Green PCR relative to untreated control. It counts as functional, cell-based.
Series [11] concerns Fibroblast. In words: Immunomodulatory effect in human fibroblasts assessed as induction of MCP1 mRNA expression at 1:100 dilution after 24 hrs by SYBR Green PCR relative to beta-actin control. It counts as functional. Put shortly:
as §1

Series [12] deals with Fibroblast. The series can be described thus: Immunomodulatory effect in human fibroblasts assessed as induction of IL6 mRNA expression at 1:100 dilution after 24 hrs by SYBR Green PCR relative to beta-actin control. It is filed as functional. Put shortly:
as §1

Series [13] relates to Fibroblast. The series can be described thus: Immunomodulatory effect in human fibroblasts assessed as induction of IL8 mRNA expression at 3 ng/ml after 24 hrs by SYBR Green PCR relative to untreated control. It is filed as functional. The procedure, abridged:
as §1

Series [14] relates to Fibroblast. In words: Induction of IL8 secretion in human fibroblasts after 24 hrs by ELISA relative to untreated control. It counts as functional. The procedure, abridged: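 Primary human fibroblasts were cultured in complete DMEM with synthetic compound across a dose range that included 0.3–3 ng/mL, for 24 h. Supernatants were stored at -80 °C. IL-8 was measured by sandwich ELISA: plates coated with anti-human IL-8 overnight at 4 °C, blocked 60 min at room temperature, sample 2 h, detection antibody 30 min, avidin-HRP 30 min, then TMB substrate.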

With `CCCCC/C=C\C/C=C\C/C=C\C/C=C\CCCC(=O)O[C@@H](COC(=O)CCCCCCCCCCCCCCCCC)COC(=O)[C@@H](NC(=O)CNC(=O)[C@@H](NC(=O)[C@H](CS)NC(=O)[C@H](CC(=O)O)NC(=O)[C@H](CCCCN)NC(=O)[C@H](CCC(N)=O)NC(=O)[C@H](CCC(=O)O)NC(=O)[C@H](CCCCN)NC(=O)[C@H](CO)NC(=O)[C@@H](NC(=O)[C@H](Cc1ccc(O)cc1)NC(=O)CNC(=O)[C@H](CCCCN)NC(=O)[C@H](CC(=O)O)NC(=O)[C@H](Cc1ccc(O)cc1)NC(=O)[C@H](CC(C)C)NC(=O)[C@H](C)NC(C)=O)[C@@H](C)O)C(C)C)[C@@H](C)CC` (Ac-ALYDKGYTSKEQKDCVGI-X1), the results for the “fold change (FC)” value in series [1], in series [11] and in series [13] were 3, 3 and 5, respectively. Moreover, the result in [2], in series [5] and in [10] was inactive. Besides, the result in series [3] was Active. Further, the Activity in series [4] was 15%; in series [6], 20%; in [7], 15%; in series [8], 20%; in [9] it was “Dose-dependent effect”; in [12] it was 40%. The Activity result in [14] is “Dose-dependent effect”. In series [14], the 99% effect level (EC99) was put at 0.003 µg/mL.

The values above are taken from ChEMBL document CHEMBL1154356, “1-Peptidyl-2-arachidonoyl-3-stearoyl-sn-glyceride: an immunologically active lipopeptide from goat serum (Capra hircus) is an endogenous damage-associated molecular pattern” (J Nat Prod, 2009).
